Bioassay records from PubChem.
GRIN3A LBD mod: binders of NR3A ligand-binding domain, primary screen, biophysical, differential scanning fluorimetry, uHTS; Glutamate receptor ionotropic, NMDA 3A (GRIN3A) ligand-binding domain; NR3A LBD differential scanning fluorimetry, Tm shift; 0% = protein alone, 100% = glycine-bound protein; Tm shift relative to glycine control, % at 25 µM; actives 2.5% (n = 340,000); AID 1259313, 2017;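 active = melting temperature shift of at least 10% of the positive control shift, at one fixed dose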
UPR CHOP act: activators of apoptotic CHOP UPR arm, primary screen, cell-based, CHO-CHOP luciferase reporter, luminescence, uHTS | UPR activation; percent of tunicamycin response over DMSO baseline | activation, % at 10 µM | AID 449763, 2010 | actives 0.34% (n = 330,000);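 active = at 10 µM dose, activation of 40% or more, normalized to positive control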
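Dosing – one dose, 10 µM in 0.5% DMSO · System – CHO-CHOP cells, stable luciferase reporter of PERK-eIF2a-CHOP signalling · Input – 500 cells/well · Control set – tunicamycin 10 µg/mL final as positive, DMSO-only wells as negative · Timing – 6 h compound treatment, 37 °C · Measure – % activation vs tunicamycin · Technique – luminescence read with Steady-Glo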
XBP1 UPR activ: activators of adaptive XBP1 UPR arm, primary screen, cell-based, CHO-XBP1 luciferase reporter, luminescence, uHTS. IRE1-XBP1 UPR activation; percent of tunicamycin response, DMSO as zero. activation, % at 20 µM. actives 0.33% (n = 330,000). AID 463104, 2010;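 active = versus positive control, 20 µM dose yields 30% or more activation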
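Material: IRE1-XBP1 luciferase reporter CHO line / Quantity: one thousand reporter cells per well / Buffer or medium: F12 with 10% serum / Compound: 20 µM single concentration, DMSO 1% / Times: 6 h treatment, 37 °C / Detection: Steady-Glo luciferase glow luminescence, 10 min after reagent addition / Benchmarks: tunicamycin high, DMSO low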
CHOP inhibitor: inhibitors of CHOP promoter induction, primary screen, cell-based, unfolded protein response, luciferase reporter. actives 3.8% (n = 220,000). CHO-K1 CHOP-promoter luciferase, tunicamycin-induced, 15-18 h. inhibition, % at 10 µM;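 active = compounds that reduced the stress-induced luciferase reporter signal by more than about 70% of percent inhibition, limit read from the data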
MPTP inh: mitochondrial permeability transition pore inhibitors, primary screen, biochemical, isolated mouse mitochondria, absorbance; Ca2+ swelling absorbance, 30 min; inhibition, % at 10 µM; actives 1.4% (n = 360,000);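 active = inhibition of 50% or more, scaled per plate between neutral and stimulator controls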
aDG glyco act: activators of alpha-DG glycosylation, primary screen, uHTS, Pro5-aDG cells, AlphaScreen. alpha-DG glycosylation AlphaScreen (IIH6); 0% Pro5, 100% B10-LARGE cell signal. activation, % at 10 µM. actives 0.22% (n = 360,000). AID 624168, 2012;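 active = activation of at least 8% versus controls, or a plate z-score of at least 8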;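 note: Pro5 are CHO cells carrying HIG-tagged alpha-DG that lacks glycosylation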
MPTP counter: fluorescence retest of MPTP screen hits in isolated mitochondria, single concentration; inhibition, % at 10 µM; shares compounds with MPTP inh; membrane potential, Rhodamine 123 fluorescence; actives 78% (n = 5,000); in the data active = inhibition above about 22%
MPTP abs DR: mitochondrial permeability transition pore inhibitors, dose response, biochemical, absorbance, uHTS hits; AID 651561, 2012; actives 58% (n = 780); isolated mitochondria swelling; IC50, µM; shares compounds with MPTP inh; in the data active = IC50 below about 20 µM
MPTP counter DR: fluorescent counter-screen in isolated mitochondria, dose response, counter-screen for MPTP inhibitor project, biochemical, fluorescence, uHTS hits. shares compounds with MPTP inh. isolated mitochondria counterscreen, fluorescence read-out. IC50, µM. actives 49% (n = 780). AID 651564, 2012; in the data active = IC50 below about 80 µM
aDG conf: alpha-DG glycosylation enhancers, retest, confirmation, single concentration, Pro5-aDG cells; activation, % at 10 µM (by protocol); IIH6 AlphaLISA; scaled to LARGE-overexpressing B10 cells as 100%; shares compounds with aDG glyco act; actives 17% (n = 600);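 active = activation of at least 7% in one or more replicates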;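 note: cells exposed to compound for two days before detection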
Large screens that a line does not name were inactive (follow-up assays come after a bar, where shown). Shown are actives, neighbours in structure and some others; about 5.6% of the full set was active somewhere.

CN(C)CCCN(C(=O)c1ccc(S(=O)(=O)N2CCCCCC2)cc1)c1nc2c(F)cc(F)cc2s1	MPTP inh 88 (no result: CHOP inhibitor) | MPTP counter inactive | MPTP abs DR 4.3 | MPTP counter DR inactive
CC(C)c1ccc(NC(=O)C2CCCCN2S(=O)(=O)c2ccccc2)cc1 (stereo unspecified)	none (no result: CHOP inhibitor)
COc1ccc(N2CCN(C(=O)c3ccccc3N(C)S(=O)(=O)c3ccc(C)cc3)CC2)cc1	none (no result: CHOP inhibitor)
O=C(C1=C[C@@H](c2ccc(Br)cc2)C[C@@H](OCCCCO)O1)N1CCN(Cc2ccccc2)CC1	none
Cc1ccc2sc(N(CCCN(C)C)C(=O)c3ccc(S(=O)(=O)N(C)C4CCCCC4)cc3)nc2c1C	MPTP inh 88 (no result: CHOP inhibitor) | MPTP counter inactive
CCC/C(=N\NC(=O)C1CC1)c1ccc(Br)cc1	none (no result: CHOP inhibitor)
CCCCC[n+]1ccn(C2=C([O-])c3ccccc3C(=O)/C2=N\S(=O)(=O)c2ccccc2)c1	none
COc1ccc(-c2nc(CCNC(=O)c3cccs3)cs2)cc1	MPTP inh 64.0 | MPTP counter inactive | MPTP abs DR inactive | MPTP counter DR 46.7
COc1ccc(Nc2nc(N3CCCC3)c3ccccc3n2)cc1	MPTP inh 103 | MPTP counter 101
O=C(Cc1cccc(C(F)(F)F)c1)NCc1cccnc1	none (no result: CHOP inhibitor)
COc1ccccc1N(C(=O)CNC(=O)c1ccco1)C(C(=O)NC1CCCC1)c1ccncc1 (stereo unspecified)	none
O=C(c1nc[nH]c1C(=O)N1CCN(c2ccccc2)CC1)N1CCN(c2ccccc2)CC1	none (no result: CHOP inhibitor)
O=C(COC(=O)/C=C/c1cccc(Br)c1)Nc1ccc(Cl)cn1	none (no result: GRIN3A LBD mod, UPR CHOP act, XBP1 UPR activ, CHOP inhibitor)
CC(NC(=S)Nc1ccc(S(=O)(=O)N2CCOCC2)cc1)C1CC2CCC1C2 (stereo unspecified)	MPTP inh 93 | MPTP counter 92
c1ccc(-c2cn(-c3ccccc3)c3[n+]2CCS3)cc1	none
N#Cc1cnc(SCCc2ccccc2)nc1N	none
Cc1ccc(C(C)C)c(OCC(O)CN2CCc3ccccc3C2)c1 (stereo unspecified)	MPTP inh 98 (no result: CHOP inhibitor) | MPTP counter 92
O=C(NCc1ccccc1)c1ccc(S(=O)(=O)NCc2ccco2)cc1	none (no result: CHOP inhibitor)
Cc1nn(C)c(C(=O)NCc2ccc(Cl)cc2)c1Cl	MPTP inh 93, aDG glyco act 4.9 | MPTP counter 86 | aDG conf inactive
Cc1csc(-c2cc(C(=O)NCc3cc(C(F)(F)F)cc(C(F)(F)F)c3)n[nH]2)c1	MPTP inh 72 (no result: GRIN3A LBD mod, UPR CHOP act, XBP1 UPR activ, CHOP inhibitor) | MPTP counter 78
CCN(Cc1ccccc1)S(=O)(=O)c1ccc(C(=O)N(CCCN(C)C)c2nc3c(C)c(C)ccc3s2)cc1	MPTP inh 82 (no result: CHOP inhibitor) | MPTP counter inactive
COc1ccc(/C(C)=N/Nc2ncc(Cl)cc2Cl)c(O)c1	MPTP inh 73.3 | MPTP counter 72.9
Cc1ccc2cc(CN(CCc3ccccc3)C(=S)NCCCN(C)C)c(=O)[nH]c2c1	none (no result: CHOP inhibitor)
Nc1nonc1C(=O)NCCNCc1cc(Br)ccc1OCc1ccccc1F	MPTP inh 84.3 (no result: CHOP inhibitor) | MPTP counter 79.8
Cc1ccc(CNC(=O)COC(=O)c2cnc(C)cn2)cc1	none
Cc1ccc(C(=O)Cc2ccccc2)cc1	none (no result: UPR CHOP act, XBP1 UPR activ, CHOP inhibitor)
COc1cccc(NC(=O)Nc2nc(SC)ns2)c1	GRIN3A LBD mod 12, MPTP inh 69 (no result: CHOP inhibitor) | MPTP counter 81
O=C(CN1C2=NCCN2c2ccccc21)C12CC3CC(CC(C3)C1)C2	MPTP inh 70 | MPTP counter inactive | MPTP abs DR inactive | MPTP counter DR inactive
Nc1c(C(=O)Nc2cccc(F)c2)nnn1-c1ccc2c(c1)OCCO2	none (no result: CHOP inhibitor)
CCOC(=O)c1cc2c(ccn2C)n1CC(=O)N1CCN(c2ccccc2)CC1	none
Cc1cc(N/N=C/c2c(O)ccc3ccccc23)nc(-c2ccccc2O)n1	GRIN3A LBD mod 14, MPTP inh 66 | MPTP counter 52
CCOC(=O)C1(C)CCN1C(=O)c1ccc(C(C)(C)C)cc1 (stereo unspecified)	none (no result: GRIN3A LBD mod, UPR CHOP act, XBP1 UPR activ, CHOP inhibitor)
O=C(Nc1cc(Oc2ccccc2)cc([N+](=O)[O-])c1)C12CC3CC(C1)CC(n1cnc(Cl)n1)(C3)C2	MPTP inh 81.9 | MPTP counter 59.0
Cc1cccc(NC(=O)C(C)OC(=O)c2ccccc2NS(=O)(=O)c2cc(C)c(C)c([N+](=O)[O-])c2)c1 (stereo unspecified)	MPTP inh 93 | MPTP counter 65
C/C(=N\Nc1ncc(Cl)cc1Cl)c1ccc(C#N)cc1	none
FC(F)Oc1ccc(NC(=S)NC23CC4CC(CC(C4)C2)C3)cc1	GRIN3A LBD mod 12, MPTP inh 54, aDG glyco act 2.0 (no result: CHOP inhibitor) | MPTP counter 95 | aDG conf inactive
CN(CCCn1ccc(NC(=O)OCc2ccccc2)nc1=O)Cc1ccco1	none (no result: GRIN3A LBD mod, UPR CHOP act, XBP1 UPR activ, CHOP inhibitor)
COc1ccc(O)c(-c2c(-c3ccc(Cl)cc3)n[nH]c2C)c1	none
N#CCc1ccc(NC(=O)Nc2cccc(Cl)c2)cc1	GRIN3A LBD mod 26, MPTP inh 90 | MPTP counter 107
Cc1sc2ncnc(N3CCN(S(=O)(=O)c4ccc(C(C)(C)C)cc4)CC3)c2c1C	MPTP inh 100 (no result: CHOP inhibitor) | MPTP counter 100
OCCN1CCN(c2ncnc3c2ncn3[C@H]2CN(Cc3cccs3)C[C@@H](CO)O2)CC1	MPTP inh 57 (no result: GRIN3A LBD mod, UPR CHOP act, XBP1 UPR activ, CHOP inhibitor) | MPTP counter inactive | MPTP abs DR inactive | MPTP counter DR inactive
CN(CC(=O)Nc1ccc(Cl)c(Cl)c1)C(=O)C12CC3CC(CC(C3)C1)C2	MPTP inh 64 | MPTP counter 83
Cc1c(O)ccc2c(CN(C)Cc3ccccc3)cc(=O)oc12	MPTP inh 84 | MPTP counter 62
O=C(O)CC1S/C(=N/N=C/C=C/c2ccccc2)NC1=O (stereo unspecified)	none
